Data set [1] deals with Escherichia coli. Put plainly: Antimicrobial activity against Escherichia coli harboring delta tolC mutant assessed as growth inhibition at 50 uM relative to control. It is filed as functional. The essentials:
(§1)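 E. coli K12 wild-type and its ΔtolC and ΔacrB efflux mutants were used. Percentage growth inhibition was taken at 100 μM, or at 25 or 50 μM where compound solubility limited the top concentration, when no MIC could be determined.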

In data set [2] the test system is Escherichia coli. Put plainly: Antimicrobial activity against Escherichia coli harboring delta tolC mutant assessed as growth inhibition at 100 uM relative to control. It is filed as functional. In short, it runs like this:
as §1

A further data set has as its system Plasmodium falciparum. Briefly: Antiplasmodial activity against Plasmodium falciparum NF54 infected in human erythrocyte assessed as reduction in [3H]hypoxanthine incorporation incubated for 24 hrs by beta liquid scintillation counter analysis. The class given is functional. In short, it runs like this: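 Compounds (DMSO stocks) were titrated in duplicate over a 64-fold range at 1.25% haematocrit and 0.3% parasitaemia for 48 h. [3H]hypoxanthine (0.25 μCi/well) was then added for 24 h and incorporation counted by scintillation. Results are % of untreated control, with IC50 by linear interpolation.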

Data set [3] in a line: Inhibition of IspE in Plasmodium falciparum incubated for 30 mins by microplate reader assay. The essentials:
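P. falciparum IspE with C-terminal His6, expressed in E. coli XL1 and purified by Ni2+ chelating chromatography and then G-25 gel filtration. Coupled PK/LDH assay with 1.0 mM CDP-ME in 100 mM Tris-HCl pH 7.6 plus MgCl2, KCl, DTT, NADH, PEP, ATP, PK and LDH. Compound added from DMSO. Read photometrically at room temperature for 30 min.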

The target of data set [4] is T1, 4-diphosphocytidyl-2-C-methyl-D-erythritol kinase (Escherichia coli (strain K12), UniProt P62615).
T1 sequence (P62615 whole entry): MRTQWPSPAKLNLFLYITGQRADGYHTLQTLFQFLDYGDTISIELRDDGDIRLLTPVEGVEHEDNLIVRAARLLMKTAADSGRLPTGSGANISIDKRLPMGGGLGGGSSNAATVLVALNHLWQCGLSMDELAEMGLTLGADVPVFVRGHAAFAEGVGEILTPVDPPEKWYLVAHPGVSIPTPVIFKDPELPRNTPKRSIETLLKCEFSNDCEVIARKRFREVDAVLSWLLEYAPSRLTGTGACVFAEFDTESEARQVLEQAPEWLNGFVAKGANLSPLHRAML
Put plainly: Inhibition of IspE expressed in Escherichia coli incubated for 30 mins by microplate reader assay.

Data set [5] relates to Escherichia coli. Briefly: Antimicrobial activity against Escherichia coli harboring delta tolC mutant assessed as growth inhibition at 25 uM relative to control. It is filed as functional. The essentials: as §1
Data set [6] relates to Escherichia coli. Put plainly: Antimicrobial activity against Escherichia coli harboring deltaACRB mutant assessed as growth inhibition at 25 uM relative to control. The class given is functional. The essentials: as §1
In data set [7] the test system is Escherichia coli. Briefly: Antimicrobial activity against Escherichia coli D22 assessed as growth inhibition at 25 uM relative to control. It is filed as functional. In short, it runs like this:
(§2)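 Broth growth assay with E. coli BL21(DE3)omp8 (porin-[…]), E. coli D22 or S. aureus Newman. Percent growth inhibition was measured at 100 μM, or at a lower concentration where compound solubility limited it, whenever no MIC could be determined.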

The subject of data set [8] is Escherichia coli. Briefly: Antimicrobial activity against Escherichia coli BL21 (DE3) assessed as growth inhibition at 25 uM relative to control. It is filed as functional. In short, it runs like this: as §2
Data set [9] concerns Staphylococcus aureus. Put plainly: Antimicrobial activity against Staphylococcus aureus subsp. aureus str. Newman assessed as growth inhibition at 25 uM relative to control. It is filed as functional. The essentials:
as §2

The subject of data set [10] is HepG2. Put plainly: Cytotoxicity against human HepG2 cells at 25 uM after 72 hrs by MTT assay. It is filed as functional.
Data set [11] is described as follows: Inhibition of PK/LDH (unknown origin). The essentials:
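Counter-screen of the auxiliary enzymes: 1 mM ADP, 2 mM PEP, 1 mM NADH, PK and LDH (0.05 U/mL each), 10 mM MgCl2, 200 mM KCl, 10 mM DTT in 100 mM Tris-HCl pH 7.6. Compound added from DMSO. NADH decrease monitored photometrically at room temperature for 30 min.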

Data set [12] deals with Escherichia coli. Briefly: Antimicrobial activity against Escherichia coli K-12 mutant assessed as growth inhibition at 100 uM relative to control. The class given is functional. The essentials:
as §1

In data set [13] the test system is Escherichia coli. Put plainly: Antimicrobial activity against Escherichia coli harboring deltaACRB mutant assessed as growth inhibition at 100 uM relative to control. It is filed as functional. The essentials:
as §1

In data set [14] the test system is Escherichia coli. Put plainly: Antimicrobial activity against Escherichia coli D22 assessed as growth inhibition at 100 uM relative to control. It is filed as functional. In short, it runs like this: as §2
The subject of data set [15] is Escherichia coli. Briefly: Antimicrobial activity against Escherichia coli BL21 (DE3) assessed as growth inhibition at 100 uM relative to control. The class given is functional. In short, it runs like this: as §2
Data set [16] has as its system Staphylococcus aureus. Briefly: Antimicrobial activity against Staphylococcus aureus subsp. aureus str. Newman assessed as growth inhibition at 50 uM relative to control. The class given is functional. The essentials:
as §2

For data set [17], the system named is HepG2. Briefly: Cytotoxicity against human HepG2 cells at 100 uM after 72 hrs by MTT assay. It is filed as functional.
Data set [18] can be described thus: Octanol/water partition co-efficient, log P of compound. It is filed as physicochemical. In short, it runs like this: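 Log P(o/w) calculated in silico, not measured.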
Data set [19] deals with Staphylococcus aureus. Put plainly: Antimicrobial activity against Staphylococcus aureus subsp. aureus str. Newman assessed as growth inhibition at 100 uM relative to control. The class given is functional. The essentials:
as §2

The subject of data set [20] is Escherichia coli. Put plainly: Antimicrobial activity against Escherichia coli harboring deltaACRB mutant assessed as growth inhibition at 50 uM relative to control. The class given is functional. The essentials: as §1
For data set [21], the system named is Escherichia coli. Briefly: Antimicrobial activity against Escherichia coli D22 assessed as growth inhibition at 50 uM relative to control. It is filed as functional. In short, it runs like this:
as §2

Data set [22] deals with Escherichia coli. Put plainly: Antimicrobial activity against Escherichia coli BL21 (DE3) assessed as growth inhibition at 50 uM relative to control. The class given is functional. The essentials: as §2
The test system of data set [23] is HepG2. Put plainly: Cytotoxicity against human HepG2 cells at 50 uM after 72 hrs by MTT assay. It is filed as functional.
Data set [24] relates to Escherichia coli. Put plainly: Antimicrobial activity against Escherichia coli K-12 mutant assessed as growth inhibition at 100 uM in presence of polymyxin B nonapeptide relative to control. The class given is functional.

Turning to `Cc1cc(-c2csc(NC(=O)[C@@H](NC(=O)OC(C)(C)C)N[C@@H](Cc3ccc(O)cc3)C(=O)O)n2)c(C)n1C`, the inhibition at 50 µM in the data set with Escherichia coli [1] is 13%.

Consider `Cc1cc(-c2csc(NC(=O)[C@H](NCC(=O)O)NC(=O)OC(C)(C)C)n2)c(C)n1C`, for which the inhibition at 100 µM in the data set on Escherichia coli [2] came out at 46%.

As for `CCCn1c(C)cc(-c2csc(NC(=O)c3ccco3)n2)c1C`, the IC50 with Plasmodium falciparum amounted to 5 µM; in [3], 57 µM; in [4], 91 µM; in data set [11], 65 µM. Moreover, the inhibition at 25 µM is 30% in the data set with Escherichia coli [5]; 5% with Escherichia coli [6]; 9% in the data set with Escherichia coli [7]; 3% with Escherichia coli [8]; 6% in the data set on Staphylococcus aureus [9]; 19% in the data set on HepG2 [10].

`CCn1c(C)cc(-c2csc(NC(=O)[C@@H](N)NCC(=O)O)n2)c1C`: the inhibition at 100 µM was determined as 55% with Escherichia coli [2]; 13% in the data set with Escherichia coli [12]; 65% in the data set with Escherichia coli [13]; 20% in the data set on Escherichia coli [14]; 16% with Escherichia coli [15]; 23% in the data set on HepG2 [17]. For the same compound, the inhibition at 50 µM with Staphylococcus aureus [16] is 14%. Further, the logP in [18] was determined as 1.4.

Regarding `CC(C)(C)OC(=O)N[C@@H](NCC(=O)O)C(=O)Nc1csc(-c2ccccc2)n1`, the inhibition at 100 µM with Escherichia coli [2] was 34%.

On to `N[C@@H](NCC(=O)O)C(=O)Nc1csc(-c2ccccc2)n1`, for which the inhibition at 100 µM with Escherichia coli [2] is 10%; in the data set on Escherichia coli [12] it was 22%; in the data set with Escherichia coli [13] it was 6%; with Escherichia coli [14], 15%; in the data set with Escherichia coli [15], 19%; in the data set with Staphylococcus aureus [19] it was 5%. For the same compound, in the data set with HepG2 [17], the inhibition at 100 µM is 17%.

Take `Cc1cc(-c2csc(NC(=O)[C@@H](N)N[C@@H](Cc3ccc(O)cc3)C(=O)O)n2)c(C)n1C`: the inhibition at 100 µM in the data set with Escherichia coli [2] was 38%.

Regarding `Cc1cc(-c2csc(NC(=O)[C@@H](NC(=O)OC(C)(C)C)N[C@H](C(=O)O)C(C)C)n2)c(C)n1C`, the inhibition at 50 µM in the data set with Escherichia coli [1] stood at 14%.

Take `CC(C)[C@H](N[C@H](NC(=O)OC(C)(C)C)C(=O)Nc1csc(-c2ccccc2)n1)C(=O)O`: in the data set on Escherichia coli [2], the inhibition at 100 µM turned out to be 21%.

As to `Cc1cc(-c2csc(NC(=O)[C@@H](NC(=O)OC(C)(C)C)N[C@@H](CC(C)C)C(=O)O)n2)c(C)n1C`, in the data set with Escherichia coli [1], the inhibition at 50 µM was 8%.

In the case of `Cc1cc(-c2csc(NC(=O)[C@@H](N)N[C@@H](CC(C)C)C(=O)O)n2)c(C)n1C`, the inhibition at 100 µM stood at 58% in the data set on Escherichia coli [2] and 52% in the data set on Staphylococcus aureus [19].

Turning to `CC(C)C[C@H](N[C@H](NC(=O)OC(C)(C)C)C(=O)Nc1csc(-c2ccccc2)n1)C(=O)O`, in the data set on Escherichia coli [2], the inhibition at 100 µM worked out at 3%.

Turning to `CCCn1c(C)cc(-c2csc(NC(=O)c3cccs3)n2)c1C`, the IC50 with Plasmodium falciparum was 6 µM; in [3], 35 µM; in data set [4], 68 µM; in data set [11], 56 µM. In addition, the inhibition at 50 µM with Escherichia coli [1] is 33%; in the data set on Escherichia coli [20] it was 7%; in the data set with Escherichia coli [21] it was 4%; in the data set with Escherichia coli [22], 19%; with Staphylococcus aureus [16], 7%; with HepG2 [23] it was -3%.

Consider `Cc1cc(-c2csc(NC(=O)[C@@H](N)N[C@H](C(=O)O)C(C)C)n2)c(C)n1C`, for which the inhibition at 100 µM with Escherichia coli [2] worked out at 42%.

Take `CCn1c(C)cc(-c2csc(NC(=O)[C@H](NCC(=O)O)NC(=O)OC(C)(C)C)n2)c1C`: in the data set with Escherichia coli [1], the inhibition at 50 µM worked out at 41%.

`Cc1cc(-c2csc(NC(=O)[C@@H](N)NCC(=O)O)n2)c(C)n1C`: the inhibition at 100 µM in the data set with Escherichia coli [2] was 57%; with Escherichia coli [12], 13%; with Escherichia coli [13] it was 8%; in the data set with Escherichia coli [14] it was 3%; with Escherichia coli [15], 18%; in the data set with Staphylococcus aureus [19] it was 6%. For the same compound, in the data set on HepG2 [23], the inhibition at 50 µM turned out to be 19%. The compound also returned a logP in [18] of 0.9.

Take `CC(C)[C@H](N[C@H](N)C(=O)Nc1csc(-c2ccccc2)n1)C(=O)O`: the inhibition at 100 µM came to 17% in the data set with Escherichia coli [2]; 13% in the data set with Escherichia coli [12]; 2% with Escherichia coli [13]; 14% in the data set on Escherichia coli [14]; 16% with Escherichia coli [15]; 5% in the data set with Staphylococcus aureus [19].

As for `CC(C)C[C@H](N[C@H](N)C(=O)Nc1csc(-c2ccccc2)n1)C(=O)O`, the inhibition at 100 µM in the data set on Escherichia coli [2] was found to be 32%; with Escherichia coli [12], 18%; with Escherichia coli [13] it was 11%; in the data set on Escherichia coli [14] it was 18%; in the data set on Escherichia coli [15], 30%; in the data set with Staphylococcus aureus [19], 11%.

As for `Nc1nc(=O)n(C2CCCS2)cc1C#CCNS(=O)(=O)C1CC1` (stereo unspecified), the IC50 is greater than 500 µM in [3], 1 µM in data set [4] and greater than 500 µM in data set [11]. The inhibition at 100 µM with Escherichia coli [24] is 6%.

For the origin of these results see ChEMBL document CHEMBL4732025, “Assessment of the rules related to gaining activity against Gram-negative bacteria” (RSC Med Chem, 2021).
